Shown are actives, neighbours in structure and some others; about 2.4% of the full set was active somewhere.
DNMT1 block – inhibitors of human DNMT1; DNMT1 molecular beacon, Hinp1I cleavage, fluorescence; hit rate 0.83% among 360,000; inhibition (reported as % activation of signal), % at 10 µM; in the data active means inhibition above about 50%
STEP inh – inhibitors of human striatal-enriched phosphatase STEP; hit rate 0.25% among 360,000; AID 588621; recombinant STEP, OMFP fluorogenic substrate, fluorescence; inhibition, % at 20 µM; P54829;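 active means inhibition at 20 µM, scaled per plate between control wells, above about 37%, limit read from the data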;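 further: 0% = DMSO with enzyme and substrate and 100% = substrate only without enzyme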
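Test system: STEP tyrosine phosphatase / Reagent: OMFP at 25 µM / Doses: 20 µM, 1% DMSO / Read-out: percent inhibition scaled to no-enzyme and uninhibited-enzyme controls, plate-pattern corrected / Detection: FITC-channel fluorescence of OMFP product / Medium: Bis-Tris buffer pH 6.0, 2.5 mM DTT, 0.005% Tween 20 / Schedule: 20 min at room temperature, dark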
NadD inh – NadD (S. aureus) enzyme inhibition | purified NadD enzyme, colorimetric absorbance read-out | inhibition, % at 20 µM | hit rate 0.78% among 360,000; in the data active means inhibition above about 26%
Scp-1 inhibitor – blocks human Scp-1 phosphatase activity. Q9GZU7. Recombinant Scp1, phosphopeptide, malachite green phosphate absorbance. inhibition, % at 20 µM. hit rate 0.88% among 340,000. AID 493091;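 active means inhibition above about 50% at 20 µM, limit read from the data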;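 further: plate controls were DMSO wells with enzyme for no effect and wells lacking enzyme for full effect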
Target sequence (Q9GZU7 76-261 limits assumed): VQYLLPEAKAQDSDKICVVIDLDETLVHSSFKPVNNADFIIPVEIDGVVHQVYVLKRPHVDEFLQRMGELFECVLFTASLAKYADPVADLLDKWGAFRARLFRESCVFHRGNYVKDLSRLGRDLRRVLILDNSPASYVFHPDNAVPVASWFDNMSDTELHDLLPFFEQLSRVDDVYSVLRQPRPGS
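assay system = SCP-1 phosphatase catalytic domain, residues 76-261 | buffer or medium = 50 mM Tris acetate pH 5.5, 0.005% Tween-20, 10 mM MgCl2 | incubation = enzyme reaction 45 min at room temperature, colour 5 min, stabilisation 30 min | signal = Phosphate-binding colour reagent, absorbance read at 630 nm | measure = % inhibition at 20 µM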
SUMO1 PPI mod – modulators of human SUMO1-mediated protein-protein interactions. P63165. SUMO1 binding to a labelled peptide, TR-FRET, 1 h. inhibition, % at 20 µM. hit rate 0.33% among 360,000. AID 602429; in the data active means inhibition above about 37%
Target sequence (P63165 whole entry, looked up): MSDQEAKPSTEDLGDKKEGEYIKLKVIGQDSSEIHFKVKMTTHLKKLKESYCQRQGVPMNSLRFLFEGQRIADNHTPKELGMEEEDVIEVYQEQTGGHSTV
LMPTP block – LMPTP (human) inhibition. P24666. hit rate 0.22% among 360,000. inhibition, % at 20 µM. recombinant LMPTP-A, OMFP fluorogenic substrate, fluorescence intensity;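 active means compounds that cut the enzyme signal by at least half of the control window in the single-dose screen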;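 further: plate controls were DMSO wells with enzyme plus substrate for no effect and substrate without enzyme for full effect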
Target sequence (P24666 whole entry, looked up): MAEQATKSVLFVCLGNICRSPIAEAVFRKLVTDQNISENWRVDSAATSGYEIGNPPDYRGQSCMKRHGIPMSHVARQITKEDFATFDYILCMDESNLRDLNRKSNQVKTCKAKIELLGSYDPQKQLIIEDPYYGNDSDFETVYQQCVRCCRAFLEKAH
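Test system – LMPTP-A phosphatase enzyme · Quantity – 0.625 nM LMPTP-A final · Reagent – OMFP substrate, 400 µM final · Dosing – one test concentration per compound, 20 µM, with 3% DMSO overall · Timing – 50 min enzyme reaction at room temperature, protected from light · Detection – fluorescence intensity · Controls – substrate-only low control, DMSO enzyme-plus-substrate high control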
NadD inh conf – confirmation of Staphylococcus aureus NadD inhibitors; shares compounds with NadD inh; purified S. aureus NadD, colorimetric enzyme assay; inhibition, % at 20 µM; hit rate 13% among 2,000; AID 624309; in the data active means inhibition mostly above about 42%, no sharp cut-off; inactive means mostly below about 42%
* marks the source's active call; other numbers are inactive results; ! = not confirmed by another sample.

How did CCCNC(=O)c1nc(C)n(-c2cc(Cl)ccc2Cl)n1 do in these assays?
DNMT1 block: 2; STEP inh: -1; NadD inh: -2; Scp-1 inhibitor: -10; SUMO1 PPI mod: -1; LMPTP block: -1

Results for Cc1nc(SCC(=O)N(CC(C)C)C2CCS(=O)(=O)C2)c(C#N)c(C)c1C (stereo unspecified) ?
DNMT1 block: 0; STEP inh: -2; NadD inh: 1; Scp-1 inhibitor: 1; SUMO1 PPI mod: 9; LMPTP block: 0

How did CC(/C=C1\SC(=S)N(CCCC(=O)Nc2ccc(C(=O)O)c(O)c2)C1=O)=C\c1ccccc1 do in these assays?
Scp-1 inhibitor: 10

How did CCOc1ccc(N(CC(=O)N2CCC(Cc3ccccc3)CC2)S(C)(=O)=O)cc1 do in these assays?
DNMT1 block: 2; STEP inh: 3; NadD inh: 1; Scp-1 inhibitor: -3; SUMO1 PPI mod: 10; LMPTP block: 2

Results for CNc1cc(=O)n(C)c(=O)n1-c1ccccc1 ?
DNMT1 block: 2; STEP inh: 0; NadD inh: -2; Scp-1 inhibitor: -2; SUMO1 PPI mod: 3; LMPTP block: -1

How did COc1ccc(/C=C2\SC(=O)N(CCC(=O)Nc3ccc(S(=O)(=O)Nc4nccs4)cc3)C2=O)cc1 do in these assays?
DNMT1 block: -4; STEP inh: 1; NadD inh: 76*; Scp-1 inhibitor: -6; SUMO1 PPI mod: -2; LMPTP block: 6; NadD inh conf: 60*

What do the screens show for `COc1ccc(-c2c/c(=N\c3nc(-c4ccccc4)c(C)s3)c3ccccc3o2)cc1O`?
DNMT1 block: -8; STEP inh: 2; NadD inh: 39*; Scp-1 inhibitor: 24; SUMO1 PPI mod: -21; LMPTP block: 7; NadD inh conf: 18

What do the screens show for `O=C(COC(=O)c1ccccc1O)Nc1ccc(N2CCOCC2)cc1`?
DNMT1 block: 1; STEP inh: -1; NadD inh: -1; Scp-1 inhibitor: -6; SUMO1 PPI mod: 0; LMPTP block: -1

Results for O=C1[C@H]2[C@@H](c3ccc(F)cc3)N3C(=O)N(c4cccc(Br)c4)C(=O)[C@@]3(Cc3ccc(Cl)cc3)[C@H]2C(=O)N1C1CCCCC1 ?
DNMT1 block: -8; STEP inh: 0; NadD inh: 31*; Scp-1 inhibitor: -4; SUMO1 PPI mod: -3; LMPTP block: 2; NadD inh conf: 13

What do the screens show for `CCOc1ccc(N2C(=O)/C(=C\c3ccc(O)c(OC)c3)S(=O)(=O)C2c2cccc([N+](=O)[O-])c2)cc1` (stereo unspecified)?
DNMT1 block: -5; STEP inh: -2; NadD inh: 43*; Scp-1 inhibitor: -31; SUMO1 PPI mod: -31; LMPTP block: 3; NadD inh conf: 62*

Results for COc1c(C(O)CC(C)C)ccc2c1C(=O)OCc1cc(C)cc(O)c1O2 (stereo unspecified) ?
DNMT1 block: 1; STEP inh: -2; NadD inh: 92*; Scp-1 inhibitor: 4; SUMO1 PPI mod: 6; LMPTP block: 1; NadD inh conf: -2

How did Cc1ccc(NC(=O)CN(C)Cc2nc3c(Br)cc(Br)cc3c(=O)[nH]2)cc1 do in these assays?
DNMT1 block: -3; STEP inh: 0; NadD inh: 29*; Scp-1 inhibitor: -1; SUMO1 PPI mod: -31; LMPTP block: 2; NadD inh conf: -1

Results for Cc1cc(=O)[nH]c(Nc2cccc(Cl)c2C)n1 ?
DNMT1 block: 0; STEP inh: -3; NadD inh: -5; Scp-1 inhibitor: -13; SUMO1 PPI mod: 4; LMPTP block: -1

How did Cc1cccc(N=C2NC(=O)/C(=C/c3cccn3C)S2)c1C do in these assays?
DNMT1 block: -4; STEP inh: -2; NadD inh: -5; Scp-1 inhibitor: -7; SUMO1 PPI mod: -13; LMPTP block: 2

How did O=C1Nc2cc(C(=O)NCCN3CCCCCC3)ccc2S/C1=C/c1ccccc1F do in these assays?
DNMT1 block: 4; STEP inh: 7; NadD inh: 46*; SUMO1 PPI mod: -61; LMPTP block: 3; NadD inh conf: -11

What do the screens show for `Cc1ccc(S(=O)(=O)NC(C)(C)C)cc1C(=O)OC(C)C(=O)NC1CC1` (stereo unspecified)?
DNMT1 block: 0; STEP inh: 1; NadD inh: -3; Scp-1 inhibitor: -10; SUMO1 PPI mod: 6; LMPTP block: -1

Results for COc1ccc(C2Nc3ccccc3C(=O)N2Cc2ccco2)cc1CN1C(=O)c2ccccc2C1=O (stereo unspecified) ?
DNMT1 block: -6; STEP inh: 2; NadD inh: 39*!; Scp-1 inhibitor: -5; SUMO1 PPI mod: -8; LMPTP block: 6; NadD inh conf: 22

How did Cc1ccc(-n2c(O)c(C=Nc3ccccc3-c3n[nH]c(=S)[nH]c3=O)c3ccccc3c2=O)c(C)c1 do in these assays?
DNMT1 block: 8; STEP inh: 3; NadD inh: 32*; Scp-1 inhibitor: -8; SUMO1 PPI mod: 2; LMPTP block: 3; NadD inh conf: 37

What do the screens show for `O=[N+]([O-])c1ccc(/C=N/Nc2nc(N3CCCCC3)nc(N3CCCCC3)n2)cc1`?
DNMT1 block: -1; STEP inh: 0; NadD inh: 8; Scp-1 inhibitor: 3; SUMO1 PPI mod: -16; LMPTP block: 4

How did CCOc1cc(/C=C2\N=C(SC)SC2=O)cc([N+](=O)[O-])c1OC(C)=O do in these assays?
DNMT1 block: 7; STEP inh: 13; NadD inh: 46*; Scp-1 inhibitor: -12; SUMO1 PPI mod: 9; LMPTP block: 3; NadD inh conf: 2

How did CCOC(=O)N1CCC(N(CCN(C)C)C(=S)Nc2ccccc2OC)CC1 do in these assays?
DNMT1 block: 2; STEP inh: 3; NadD inh: -6; Scp-1 inhibitor: -11; SUMO1 PPI mod: -3; LMPTP block: -7

Results for Cc1sc2nc(SCC(=O)NCc3ccco3)n(C)c(=O)c2c1C ?
DNMT1 block: 2; STEP inh: 4; NadD inh: -4; Scp-1 inhibitor: 3; SUMO1 PPI mod: -1; LMPTP block: 1

What do the screens show for `COc1ccc(CCC(=O)OCC(=O)NC2CCCC2)cc1OC`?
DNMT1 block: -4; STEP inh: -3; NadD inh: -4; SUMO1 PPI mod: -1; LMPTP block: -4
